From PubChem BioAssay
Rows were chosen to be rich in hits. Some 3.7% of all compounds tested hit in one or more screens of this group.
hERG protect: shields human hERG channel from block by proarrhythmic agents | hit rate 0.51% among 310,000 | CHO-hERG, FluxOR thallium flux, dofetilide IC70 present | activation (rescue from dofetilide block), less the hit threshold, % at 10 µM | Q12809;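 active means activation above the mean of controls blocked by dofetilide plus 5 SD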;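 further: thallium influx through hERG after potassium depolarization seen as dye fluorescence rise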
KCNK9 block: human KCNK9 channel inhibition. hit rate 1.2% among 310,000. HEK293 KCNK9, FluxOR thallium flux fluorescence; active compounds read low. B-score at 10 µM. Q9NPC2;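 active means ratio B-score over 3 SD below the library mean, with starting fluorescence within 5 SD of its mean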;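 further: negative B-score means less thallium flux so channel inhibition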
KCNK3 block: human KCNK3 channel inhibition, primary screen; O14649; CHO-KCNK3 thallium flux, FluxOR fluorescence; active compounds read low; B-score at 10 µM; hit rate 0.84% among 340,000; AID 602410;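 active means B-score under library mean minus 4 SD, starting fluorescence ratio at most library mean plus 5 SD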;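 further: more negative B-score means stronger inhibition of thallium flux through KCNK3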
Kir21 inh: blocks the mouse Kir2.1 inward-rectifier potassium channel | P35561 | HEK293-Kir2.1, FluxOR thallium flux fluorescence; active compounds read low | B-score at 10 µM | hit rate 0.85% among 310,000 | AID 1672;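 active means fluorescence ratio B-score at or below minus 3 SD of library scores, with starting-brightness B-score within 2 SD, cut at about -4.2 in these data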;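 further: channel flux triggered by added potassium and thallium sulfate stimulus; B-score of peak minus minimum fluorescence over baseline after thallium stimulus; more negative B-score means stronger Kir2.1 block with less thallium influx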
Target sequence (P35561 whole entry, looked up): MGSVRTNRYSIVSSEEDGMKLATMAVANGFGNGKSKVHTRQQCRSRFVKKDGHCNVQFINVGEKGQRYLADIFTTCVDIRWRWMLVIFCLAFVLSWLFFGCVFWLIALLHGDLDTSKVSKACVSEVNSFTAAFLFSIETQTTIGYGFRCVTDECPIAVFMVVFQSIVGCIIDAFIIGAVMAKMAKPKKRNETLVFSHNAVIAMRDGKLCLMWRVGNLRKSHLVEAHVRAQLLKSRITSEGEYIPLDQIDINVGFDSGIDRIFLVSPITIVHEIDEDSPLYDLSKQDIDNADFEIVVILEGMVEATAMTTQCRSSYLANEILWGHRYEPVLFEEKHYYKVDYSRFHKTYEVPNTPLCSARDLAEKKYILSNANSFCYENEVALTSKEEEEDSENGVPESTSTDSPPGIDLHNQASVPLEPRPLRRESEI
KCNQ1 act: potentiates or activates the human KCNQ1 potassium channel. hit rate 0.35% among 310,000. CHO-K1 KCNQ1, thallium flux FluxOR fluorescence; active compounds read high. P51787. B-score at 10 µM;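 active means fluorescence ratio B-score, a plate-corrected score, at least three library SD, with initial intensity B-score within 5 SD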
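Material: CHO-K1 cells stably expressing KCNQ1. Medium: assay buffer for compound exposure, DMSO matched across wells. Reagent: K+/Tl+ depolarizing stimulus. Compound dosing: single-concentration screen. Times: 37 °C overnight plating, 90-min dark dye load, 20-min compound pretreatment. Technique: FluxOR Tl+ flux fluorescence.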
KCNQ1 block: inhibitors of human KCNQ1 potassium channel; P51787; CHO-K1 KCNQ1, FluxOR thallium flux fluorescence; active compounds read high; B-score at 10 µM; hit rate 1.3% among 310,000; AID 2642;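 active means compounds whose thallium flux B-score, printed positive for inhibition, exceeds three library SD while starting fluorescence stays within three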;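 further: channel opened by potassium depolarization with thallium stimulus after 20 min compound exposure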
An asterisk follows results filed as active; i = inactive; nt = no result given.

SMILES	hERG protect	KCNK9 block	KCNK3 block	Kir21 inh	KCNQ1 act	KCNQ1 block
COc1cc(/C=C2/C(=O)NN(c3cccc(F)c3)C2=O)ccc1OC(=O)c1ccco1	-10	i	i	-9.8*	i	i
COc1ccc(S(=O)(=O)N(C)C)cc1NC(=O)CCNC(=O)c1ccccc1OC	-11	i	i	-2.7	i	i
N#Cc1nc(-c2ccccc2Cl)oc1NCc1ccco1	-2	-7.5*	i	-0.53	i	i
O=C(O)c1ccc(COc2ccccc2Cl)cc1	-9	i	i	-2.6	i	i
Cc1ccc(-n2cc(-c3ccc([N+](=O)[O-])cc3)[nH]c2=S)c(C)c1	7.2*	i	i	0.03	i	i
CN(C)C(C)(C)C#CCC(c1ccccc1)c1ccccc1	-5	i	i	-5*	i	i
Clc1ccc(C2[C@H]3CN(Cc4ccc(-c5ccccc5)cc4)[C@H](c4ccccc4)C34CC2(c2ccccc2)C4)cn1 (stereo not given in full)	-7	i	nt	0.01	i	i
CC(C)(C)c1ccc(OCc2nc(-c3ccccn3)no2)c(Br)c1	-8	-6.8*	i	-0.41	i	i
COc1ccc(C2=NN(C(=O)CN3CCCCC3)C(c3ccc(C)cc3)C2)cc1 (stereo not given)	-10	i	i	-1.6	i	6*
COc1ccc(C(c2c(NC(=O)c3ccco3)sc(C)c2C)N2CCOCC2)cc1OC (stereo not given)	nt	nt	-9.7*	nt	nt	nt
Cc1onc(-c2ccccc2)c1C(=O)NC(=S)Nc1sc2c(c1C#N)CCCC2	16*	i	i	0.97	8*	i
CN(C(=O)CSc1ncnc2sc(-c3ccccc3)cc12)C1CCS(=O)(=O)C1 (stereo not given)	49*	i	i	1.6	77*	i
COCCCNC(=S)N(CCO)Cc1cc2cc3c(cc2[nH]c1=O)OCO3	-6	i	i	1.5	i	i
COc1ccc(CNC(=O)c2cncc(Br)c2)cc1	-10	i	i	1.5	i	i
CCN(CC)CCNC(=O)C(Oc1ccccc1)Oc1ccccc1	-8	i	i	-0.22	i	i
N#Cc1ccc(/C=C/C(=O)c2cccnc2)cc1	-15	i	i	-9*	i	6*
FC(F)(F)c1ccc(N2CCOCC2)c(Nc2nc3ccccc3n3cnnc23)c1	-4	-7.2*	i	0.63	i	i
COc1ccc(CNC(=O)c2csc(Cc3ccccc3)n2)cc1	-9	i	i	-4.2	i	i
COc1ccc(OC(C)C(=O)N2CCCc3ccccc32)cc1 (stereo not given)	-5	i	i	-4.8*	i	i
N#CC1(CCCN2CCCCC2)c2ccccc2CCc2ccccc21	-11	i	i	-5.6*	i	i
CCCCOC(=O)c1ccc(NC(=S)NC(=O)c2c(Br)c(C)nn2C)cc1	2	i	i	2.6	i	i
CSCC[C@H](NC(=O)c1ccc(OCC2CCCO2)cc1)c1nc2ccccc2[nH]1 (stereo not given in full)	nt	nt	i	nt	nt	nt
COc1cccc(/C=C2\C(=O)N(c3cccc(C)c3)C(=O)c3ccccc32)c1	-10	i	i	-9.2*	i	i
COc1ccc(N=c2oc3cc(O)ccc3cc2C(=O)Nc2ccccn2)cc1OC	-18	-6.8*	i	0.71	i	9*
Cc1noc(C)c1CN(C(=S)NC(C)C)c1ccccc1	-11	i	i	-6.5*	i	i
SMILES	hERG protect	KCNK9 block	KCNK3 block	Kir21 inh	KCNQ1 act	KCNQ1 block
N#C/C(=C/c1ccc(-c2ccc(S(=O)(=O)N3CCOCC3)cc2)o1)C(=O)NC1CC1	nt	nt	i	nt	nt	nt
O=C(Nc1cc([N+](=O)[O-])ccc1N1CCOCC1)c1ccco1	14*	i	i	-1.6	i	i
CC(C)CC(=O)Nc1ccc(Oc2ccc3c(c2)C(=O)NC3=O)cc1	-9	i	i	-0.35	i	i
CCn1c(CNc2ccc(F)cc2)nnc1SCC(=O)OC1CCCCC1	-3	i	i	-4.5*	i	i
C/C=C(\C)C(=O)O[C@H](c1cc2ccc(=O)oc2cc1OC)[C@@H](O)C(C)(C)O	nt	nt	i	nt	nt	nt
CCOc1ccc(-c2cc(C(=O)OC)[nH]n2)cc1	9.4*	i	i	0.34	i	i
C/C(=N\NC(=O)c1c[nH]c2ccccc12)c1ccccn1	-14	i	i	-1.2	i	i
N#Cc1cccc(NC(=O)c2nc(-c3ccccc3)n(-c3ccccc3)n2)c1	7.1*	i	i	0.72	i	i
Cc1ccc(NC(=S)N(CCCN2CCCC2)Cc2cccn2Cc2ccc(Cl)cc2)cc1Cl	-12	i	i	0.5	i	7*
Cc1ccc(C)c(S(=O)(=O)NCC(c2ccc3c(c2)OCO3)N2CCOCC2)c1 (stereo not given)	-9	i	i	1.4	i	i
CC(C)(CN1CCN(Cc2ccccc2)CC1)NS(=O)(=O)c1ccccc1	-9	i	i	-2	i	i
CC/C(C)=N/NS(=O)(=O)c1ccc(C)c([N+](=O)[O-])c1	-7	i	i	1.1	i	i
CCCCCCN1C=C/C(=C\C=C(C#N)C#N)c2ccccc21	-12	-7.2*	i	-1.8	i	i
Oc1oc(-c2ccccc2)nc1/C=N/c1nccs1	0	i	i	-1.4	12*	i
Cc1ccc(Nc2nc(N)c3ccccc3n2)cc1Cl	-21	i	i	-13*	i	i
c1ccc(-c2csc(N3CCCCCC3)n2)cc1	-5	i	i	1.4	i	i
COC(=O)C1=C(C)N(C)C(=S)N(C)C1c1cccc(Br)c1 (stereo not given)	-16	i	i	-5*	i	i
O=C(/C=C/c1ccc([N+](=O)[O-])cc1)NCCOc1ccc(F)cc1	5.5*	i	i	0	i	i
Cc1nn(C(C)C(=O)N2CCc3ccccc32)c(C)c1[N+](=O)[O-] (stereo not given)	-10	i	i	1.2	i	i
CCn1cc(C2C3=C(CC(C)(C)CC3=O)N(c3ccccc3)C3=C2C(=O)CC(C)(C)C3)c(C)n1	-8	i	i	0.09	i	i
O=C(c1cccs1)N1N=C(c2ccc(O)cc2)CC1c1ccccc1 (stereo not given)	-4	i	i	-0.01	i	i
CCc1ccccc1Nc1nc(N)nc(COC(=O)CCNS(=O)(=O)c2ccccc2)n1	-17	-8.1*	i	-0.03	i	i
Cn1cc(Cc2ccccc2)c(=O)c(Cc2ccccc2)c1	nt	nt	i	nt	nt	nt
O=C(Nc1ccccn1)c1cc(-c2ccc(Cl)s2)nc2ccccc12	nt	nt	i	nt	nt	nt
CC(C)(C)C1CCC(C(=O)OCC(=O)c2ccc[nH]2)CC1 (stereo not given)	-4	i	i	-5.3*	i	i
CCN(CC)S(=O)(=O)c1ccc(/C=C/C(=O)OCC(=O)N(C)C)cc1	-3	i	i	1.7	i	i
